Laboratory results: ChEMBL document CHEMBL4480410, “Targeting the MKK7-JNK (Mitogen-Activated Protein Kinase Kinase 7-c-Jun N-Terminal Kinase) Pathway with Covalent Inhibitors” (J Med Chem, 2019)
Calls of active or inactive are those of the source. The rule behind the calls is not given here.

Key:
[1] = Protein binding in human plasma at 5 uM after 6 hrs by LC/MS analysis; format: ADME, cell-free; conditions: read-out: PPB (converted)
In short: (§1)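 Equilibrium dialysis of plasma with compound at 5 µM, 6 h at 37 °C; final compound concentrations determined by LC/MS to give percent bound.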

[2] = Apparent permeability across apical to basolateral side in human Caco2 cells at 5 uM after 2 hrs by transwell membrane based assay; format: ADME, cell-based; conditions: Caco-2
In short: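 10 mM DMSO stock diluted to 5 µM final in HBSS pH 7.4; 2 h at 37 °C, 5% CO2 on Caco-2 monolayers grown 21 days on transwell membranes.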

[3] = target: T1, Cytoplasmic tyrosine-protein kinase BMX (Homo sapiens) (UniProt P51813); assay: Inhibition of BMX (unknown origin) at 1 uM by proQinase-based assay relative to control
T1 sequence (whole entry): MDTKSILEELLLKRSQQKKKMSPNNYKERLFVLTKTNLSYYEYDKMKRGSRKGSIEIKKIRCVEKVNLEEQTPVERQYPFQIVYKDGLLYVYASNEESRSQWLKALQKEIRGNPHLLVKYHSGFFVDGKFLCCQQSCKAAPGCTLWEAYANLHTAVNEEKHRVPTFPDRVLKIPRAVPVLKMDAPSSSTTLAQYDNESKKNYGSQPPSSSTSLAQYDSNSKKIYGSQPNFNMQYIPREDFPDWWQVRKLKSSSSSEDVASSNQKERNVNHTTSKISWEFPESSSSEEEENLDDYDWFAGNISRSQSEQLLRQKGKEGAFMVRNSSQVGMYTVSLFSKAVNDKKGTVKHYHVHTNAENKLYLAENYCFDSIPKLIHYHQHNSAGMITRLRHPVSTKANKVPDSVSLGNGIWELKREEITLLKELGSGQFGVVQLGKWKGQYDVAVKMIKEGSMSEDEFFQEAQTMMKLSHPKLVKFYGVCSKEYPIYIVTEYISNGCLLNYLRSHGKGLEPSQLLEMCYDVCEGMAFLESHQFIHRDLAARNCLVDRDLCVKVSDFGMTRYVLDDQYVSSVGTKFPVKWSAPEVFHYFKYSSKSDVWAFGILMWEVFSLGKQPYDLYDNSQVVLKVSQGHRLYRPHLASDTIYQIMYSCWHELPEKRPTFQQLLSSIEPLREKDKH

[4] = Protein binding in mouse plasma at 5 uM after 6 hrs by LC/MS analysis; format: ADME, cell-free; conditions: read-out: PPB (converted); in short: as §1
[5] = target: Ribosomal protein S6 kinase (Homo sapiens) (UniProt P51812+Q9UBS0+O75676+Q15349+O75582+P23443+Q9UK32+Q15418); assay: Inhibition of SK6 (unknown origin) at 1 uM by proQinase-based assay relative to control; format: protein assay
[6] = Stability in mouse plasma assessed as compound remaining at 5 uM after 1 hr by LC/MS analysis; format: ADME, cell-free; conditions: read-out: Stability
In short: (§2)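 Compound at 5 µM incubated 1 h at 37 °C in human or mouse plasma; percentage remaining quantified by LC/MS.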

[7] = target: Tyrosine-protein kinase Blk (Homo sapiens) (UniProt P51451); assay: Inhibition of BLK (unknown origin) at 1 uM by proQinase-based assay relative to control
Sequence of Tyrosine-protein kinase Blk (Homo sapiens) (P51451 2-505 limits assumed): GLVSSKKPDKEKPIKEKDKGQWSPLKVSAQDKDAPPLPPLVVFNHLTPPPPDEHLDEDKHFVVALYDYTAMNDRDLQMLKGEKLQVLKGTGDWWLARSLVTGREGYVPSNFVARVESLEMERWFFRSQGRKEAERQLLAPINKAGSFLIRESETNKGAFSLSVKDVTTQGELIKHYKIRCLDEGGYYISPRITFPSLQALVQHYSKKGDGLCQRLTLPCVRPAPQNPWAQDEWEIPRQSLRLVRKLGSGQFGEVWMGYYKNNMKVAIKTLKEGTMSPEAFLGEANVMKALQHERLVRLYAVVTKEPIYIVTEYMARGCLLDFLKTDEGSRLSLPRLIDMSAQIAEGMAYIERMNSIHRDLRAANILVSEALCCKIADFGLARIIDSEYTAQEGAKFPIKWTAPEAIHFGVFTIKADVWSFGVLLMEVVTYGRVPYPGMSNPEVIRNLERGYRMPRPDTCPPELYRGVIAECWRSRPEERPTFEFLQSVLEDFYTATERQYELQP

[8] = Stability in human plasma assessed as compound remaining at 5 uM after 1 hr by LC/MS analysis; format: ADME, cell-free; conditions: read-out: Stability; in short: as §2
[9] = target: T2, Dual specificity mitogen-activated protein kinase kinase 7 (Mus musculus) (UniProt Q8CE90); assay: Inhibition of MKK7 in mouse DRG cells assessed as reduction in cJUN phosphorylation at 1 uM after 2 hrs by Western blot analysis; format: cell-based
T2 sequence (whole entry): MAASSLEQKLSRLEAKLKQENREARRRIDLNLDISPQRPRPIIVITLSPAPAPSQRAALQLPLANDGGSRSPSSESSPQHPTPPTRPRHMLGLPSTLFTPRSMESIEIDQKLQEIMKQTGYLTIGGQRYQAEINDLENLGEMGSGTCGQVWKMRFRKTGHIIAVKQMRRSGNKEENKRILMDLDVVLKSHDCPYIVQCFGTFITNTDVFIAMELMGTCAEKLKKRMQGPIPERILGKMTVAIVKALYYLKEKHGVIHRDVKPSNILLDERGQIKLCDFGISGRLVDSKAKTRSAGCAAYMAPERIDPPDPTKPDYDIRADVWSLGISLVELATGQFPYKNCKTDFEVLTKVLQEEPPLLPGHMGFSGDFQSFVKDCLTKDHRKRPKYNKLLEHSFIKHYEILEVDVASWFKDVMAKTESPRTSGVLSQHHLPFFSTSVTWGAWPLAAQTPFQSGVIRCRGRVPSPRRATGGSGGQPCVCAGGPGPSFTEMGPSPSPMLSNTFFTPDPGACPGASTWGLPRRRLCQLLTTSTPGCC
In short: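 Dissociated DRG neurons plated on laminin for 3 h, medium replaced, compound added for a further 2 h. Neurons lysed in RIPA buffer with phosphatase inhibitors. Western blots probed for phospho-cJun, cJun, phospho-JNK and JNK.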

[10] = Apparent permeability across basolateral to apical side in MDCK2-MDR1 cells at 10 uM after 2 hrs by transwell membrane based assay; format: ADME, cell-based, Canis lupus familiaris; conditions: dog, MDCK-MDR1
In short: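 Compound at 10 µM in HBSS added to apical or basolateral side of MDCKII-MDR1 monolayer, 2 h at 37 °C. Both sides quantified by LC-MS/MS; Papp A–B or B–A from receiver concentration and volume, time, membrane area and initial donor concentration.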

Question: Which results are given for `C=CC(=O)N1CCC[C@@H](n2nc(-c3cn(-c4ccc(C(C)=O)cc4)nn3)c3c(N)ncnc32)C1`?
Answer: fraction unbound at 6 h, 5 µM [1]: 0.04; Papp A→B at 2 h, 5 µM [2]: 20 ×10⁻⁶ cm/s; inhibition [3]: > 50%; fraction unbound at 6 h, 5 µM [4]: 0.073; inhibition [5]: > 50%; remaining at 1 h, 5 µM [6]: 70.4%; inhibition [7]: > 50%; remaining at 1 h, 5 µM [8]: > 99%; inhibition [9]: Active; Papp B→A at 2 h, 10 µM [10]: 4 ×10⁻⁶ cm/s
